Assay results reported in ChEMBL document CHEMBL1143221, “Two-carbon-elongated HIV-1 protease inhibitors with a tertiary-alcohol-containing transition-state mimic” (J Med Chem, 2008).

Experiments:
[1] = Cytotoxicity against human MT4 cells; assay type: cell-based
[2] = Permeability from apical to basolateral side of human Caco-2 cell membrane; assay type: ADME, cell-based
[3] = system: Human immunodeficiency virus 1; experiment: Antiviral activity against HIV1 in MT4 cells by XTT assay; assay type: functional, organism-based; conditions: Human immunodeficiency virus 1, MT4
Protease = Protease (Human immunodeficiency virus 1, UniProt Q9YQ12); experiment: Inhibition of HIV1 protease expressed in Escherichia coli
Protease, sequence (Q9YQ12 whole entry): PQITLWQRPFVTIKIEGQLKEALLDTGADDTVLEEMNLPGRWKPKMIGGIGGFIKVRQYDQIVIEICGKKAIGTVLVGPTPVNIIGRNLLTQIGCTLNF

[4] = Metabolic stability in human liver microsomes after 30 mins; assay type: ADME, Microsome; conditions: read-out: Stability
How it was run: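 Test compound incubated with human liver microsomes for 30 min at 37 °C. Read-out is percent parent compound remaining.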

Row | Papp A→B [2] [×10⁻⁶ cm/s] | Ki (Protease) [nM] | remaining at 0.5 h [4] [%] | Structure (SMILES) | CC50 [1] [nM] | EC50 [3] [nM]
1 | > 20 | 420 | – | COC(=O)N[C@H](C(=O)NN(CCC[C@](O)(Cc1ccccc1)C(=O)N[C@H]1c2ccccc2C[C@H]1O)Cc1ccc(Br)cc1)C(C)(C)C | > 10000 | > 10000
2 | < 20 | 5.7 | – | COC(=O)N[C@H](C(=O)NN(CCC[C@@](O)(Cc1ccccc1)C(=O)N[C@H]1c2ccccc2C[C@H]1O)Cc1ccccc1)C(C)(C)C | > 10000 | 1200
3 | > 20 | – | – | COC(=O)N[C@H](C(=O)NN(CCC[C@@](O)(Cc1ccccc1)C(=O)N[C@H]1c2ccccc2C[C@H]1O)Cc1ccc(Br)cc1)C(C)(C)C | > 10000 | 850
4 | – | 3.6 | – | COC(=O)N[C@H](C(=O)NN(CCC[C@@](O)(Cc1ccccc1)C(=O)N[C@H]1c2ccccc2C[C@H]1O)Cc1ccc(N2CCOCC2)cc1)C(C)(C)C | > 10000 | 500
5 | – | – | – | COC(=O)N[C@H](C(=O)NN(Cc1ccc(Br)cc1)C[C@](O)(Cc1ccccc1)C(=O)N[C@H]1c2ccccc2C[C@H]1O)C(C)(C)C | – | 1100
6 | – | 11 | – | COC(=O)N[C@H](C(=O)NN(CCC[C@@](O)(Cc1ccccc1)C(=O)N[C@H]1c2ccccc2C[C@H]1O)Cc1ccc(CN2CCOCC2)cc1)C(C)(C)C | > 10000 | 880
7 | < 20 | 2.8 | 94 | COC(=O)N[C@H](C(=O)NN(CCC[C@@](O)(Cc1ccccc1)C(=O)N[C@H]1c2ccccc2C[C@H]1O)Cc1ccc(-c2ccncc2)cc1)C(C)(C)C | > 10000 | 170
8 | > 20 | 7.3 | – | COC(=O)N[C@H](C(=O)NN(CCC[C@@](O)(Cc1ccccc1)C(=O)N[C@H]1c2ccccc2C[C@H]1O)Cc1ccc(-c2ccccc2)cc1)C(C)(C)C | 7500 | 780
9 | – | 2.9 | – | COC(=O)N[C@H](C(=O)NN(CCC[C@@](O)(Cc1ccccc1)C(=O)N[C@H]1c2ccccc2C[C@H]1O)Cc1ccc(C#N)cc1)C(C)(C)C | > 10000 | 1200
10 | – | 2.4 | – | COC(=O)N[C@H](C(=O)NN(CCC[C@@](O)(Cc1ccccc1)C(=O)N[C@H]1c2ccccc2C[C@H]1O)Cc1ccc(-c2cncnc2)cc1)C(C)(C)C | > 10000 | 220
11 | – | – | – | COC(=O)N[C@H](C(=O)NN(CCC[C@@](O)(Cc1ccccc1)C(=O)N[C@H]1c2ccccc2C[C@H]1O)Cc1ccc(OCc2cnc(Cl)s2)cc1)C(C)(C)C | > 10000 | 600
12 | – | 4.5 | – | COC(=O)N[C@H](C(=O)NN(CCC[C@@](O)(Cc1ccccc1)C(=O)N[C@H]1c2ccccc2C[C@H]1O)Cc1ccc(I)cc1)C(C)(C)C | > 10000 | 820
13 | – | 4.9 | – | COC(=O)N[C@H](C(=O)NN(CCC[C@@](O)(Cc1ccccc1)C(=O)N[C@H]1c2ccccc2C[C@H]1O)Cc1ccc(N(C)C)cc1)C(C)(C)C | > 10000 | 980
14 | – | – | – | COC(=O)N[C@H](C(=O)NN(Cc1ccc(-c2cccnc2)cc1)C[C@](O)(Cc1ccccc1)C(=O)N[C@H]1c2ccccc2C[C@H]1O)C(C)(C)C | > 10000 | 180
15 | < 20 | 3.6 | 94 | COC(=O)N[C@H](C(=O)NN(CCC[C@@](O)(Cc1ccccc1)C(=O)N[C@H]1c2ccccc2C[C@H]1O)Cc1ccc(-c2cccnc2)cc1)C(C)(C)C | > 10000 | 190
16 | – | 3.4 | – | COC(=O)N[C@H](C(=O)NN(CCC[C@@](O)(Cc1ccccc1)C(=O)N[C@H]1c2ccccc2C[C@H]1O)Cc1ccc(Cl)cc1)C(C)(C)C | > 10000 | 910
17 | – | 24 | – | COC(=O)N[C@H](C(=O)NN(CCC[C@@](O)(Cc1ccccc1)C(=O)N[C@H]1c2ccccc2C[C@H]1O)Cc1ccc(-c2nc(C(C)(C)C)cs2)cc1)C(C)(C)C | > 10000 | 1000
18 | – | 190 | – | COC(=O)N[C@H](C(=O)NN(CCC[C@](Cc1ccccc1)(O[Si](C)(C)C(C)(C)C)C(=O)N[C@H]1c2ccccc2C[C@H]1O)Cc1ccc(Br)cc1)C(C)(C)C | 5800 | > 10000
19 | > 20 | 2.3 | – | COC(=O)N[C@H](C(=O)NN(CCC[C@@](O)(Cc1ccccc1)C(=O)N[C@H]1c2ccccc2C[C@H]1O)Cc1ccc(-c2nccs2)cc1)C(C)(C)C | > 10000 | 210
20 | – | 3.5 | – | COC(=O)N[C@H](C(=O)NN(CCC[C@@](O)(Cc1ccccc1)C(=O)N[C@H]1c2ccccc2C[C@H]1O)Cc1ccc(-c2csc(C)n2)cc1)C(C)(C)C | > 10000 | 510
21 | – | 3.6 | – | COC(=O)N[C@H](C(=O)NN(CCC[C@@](O)(Cc1ccccc1)C(=O)N[C@H]1c2ccccc2C[C@H]1O)Cc1ccc(-c2noc(C)n2)cc1)C(C)(C)C | > 10000 | 190
22 | – | 10 | – | COC(=O)N[C@H](C(=O)NN(CCC[C@@](O)(Cc1ccccc1)C(=O)N[C@H]1c2ccccc2C[C@H]1O)Cc1ccc(-c2ccsc2)cc1)C(C)(C)C | > 10000 | 560
23 | – | 3.3 | – | COC(=O)N[C@H](C(=O)NN(CCC[C@@](O)(Cc1ccccc1)C(=O)N[C@H]1c2ccccc2C[C@H]1O)Cc1ccc(-n2ccnc2)cc1)C(C)(C)C | > 10000 | 170
24 | – | 980 | – | COC(=O)N[C@H](C(=O)NN(CCC[C@](Cc1ccccc1)(O[Si](C)(C)C(C)(C)C)C(=O)N[C@H]1c2ccccc2C[C@H]1O[Si](C)(C)C(C)(C)C)Cc1ccc(Br)cc1)C(C)(C)C | > 10000 | > 10000
25 | – | 6.7 | – | COC(=O)N[C@H](C(=O)NN(CCC[C@@](O)(Cc1ccccc1)C(=O)N[C@H]1c2ccccc2C[C@H]1O)Cc1ccc(F)cc1)C(C)(C)C | > 10000 | 980
26 | – | – | – | COC(=O)N[C@H](C(=O)NN(Cc1ccc(Br)cc1)C(=O)CC[C@@](O)(Cc1ccccc1)C(=O)N[C@H]1c2ccccc2C[C@H]1O)C(C)(C)C | > 10000 | > 10000
27 | – | 2.3 | – | COC(=O)N[C@H](C(=O)NN(CCC[C@@](O)(Cc1ccccc1)C(=O)N[C@H]1c2ccccc2C[C@H]1O)Cc1ccc(-c2cn3ccsc3n2)cc1)C(C)(C)C | > 10000 | 480
28 | – | 6.8 | – | COC(=O)N[C@H](C(=O)NN(CCC[C@@](O)(Cc1ccccc1)C(=O)N[C@H]1c2ccccc2C[C@H]1O)CC(C)C)C(C)(C)C | > 10000 | 1800
29 | – | 2.8 | – | COC(=O)N[C@H](C(=O)NN(CCC[C@@](O)(Cc1ccccc1)C(=O)N[C@H]1c2ccccc2C[C@H]1O)Cc1ccc(-c2ccccn2)cc1)C(C)(C)C | > 10000 | 470
30 | – | – | – | CC(C)(C)NC(=O)[C@@H]1CN(Cc2cccnc2)CCN1C[C@@H](O)C[C@@H](Cc1ccccc1)C(=O)N[C@H]1c2ccccc2C[C@H]1O | – | 41

Row | Structure (SMILES) | Papp A→B [2] [×10⁻⁶ cm/s] | Ki (Protease) [nM] | remaining at 0.5 h [4] [%] | CC50 [1] [nM] | EC50 [3] [nM]
31 | COC(=O)N[C@H](C(=O)N[C@@H](Cc1ccccc1)[C@@H](O)CN(Cc1ccc(-c2ccccn2)cc1)NC(=O)[C@@H](NC(=O)OC)C(C)(C)C)C(C)(C)C [ATAZANAVIR] | – | 2.7 | – | – | 3.9
